# Assay results reported in ChEMBL document CHEMBL1151243, “New cytotoxic oleanane-type triterpenoids from the cones of Liquidamber styraciflua” (2004).
# What was measured:
# Assay type in all cases: functional
# [1] = tested on: NCI-H460; experiment: Cytotoxicity against human NCI-H460 cells after 48 hrs by SRB assay; details: NCI-H460, 48 h
# In short: (§1)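 Cells plated at suitable density in RPMI 1640 with 5% fetal bovine serum and left overnight to attach, then exposed to compound for 48 h. Growth measured by sulforhodamine B staining. GI50 (50% growth inhibition) computed from percent-growth values.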
# [2] = tested on: LOX IMVI; experiment: Cytotoxicity against human LOXIMVI cells after 48 hrs by SRB assay; in short: as §1
# [3] = tested on: DU-145; experiment: Cytotoxicity against human DU145 cells after 48 hrs by SRB assay; details: DU-145, 48 h; in short: as §1
# [4] = tested on: U-251; experiment: Cytotoxicity against human U251 cells after 48 hrs by SRB assay; details: U-251, 48 h; in short: as §1
# [5] = tested on: OVCAR-5; experiment: Cytotoxicity against human OVCAR5 cells after 48 hrs by SRB assay; details: OVCAR-5, 48 h; in short: as §1
# [6] = tested on: MKN-74; experiment: Cytotoxicity against human MKN74 cells after 48 hrs by SRB assay; details: MKN-74, 48 h; in short: as §1
# [7] = Cytotoxicity against human BSY1 cells after 48 hrs by SRB assay; details: BSY-1, 48 h; in short: as §1
# [8] = tested on: SF-295; experiment: Cytotoxicity against human SF295 cells after 48 hrs by SRB assay; details: SF-295, 48 h; in short: as §1
# [9] = tested on: St-4; experiment: Cytotoxicity against human St-4 cells after 48 hrs by SRB assay; details: St-4, 48 h; in short: as §1
# [10] = tested on: MKN-28; experiment: Cytotoxicity against human MKN28 cells after 48 hrs by SRB assay; details: MKN-28, 48 h; in short: as §1
# [11] = tested on: SK-OV-3; experiment: Cytotoxicity against human SKOV3 cells after 48 hrs by SRB assay; details: SK-OV-3, 48 h; in short: as §1
# [12] = tested on: MKN-45; experiment: Cytotoxicity against human MKN45 cells after 48 hrs by SRB assay; details: MKN-45, 48 h; in short: as §1
# [13] = Cytotoxicity against human MKN1 cells after 48 hrs by SRB assay; details: MKN-1, 48 h; in short: as §1
# [14] = Cytotoxicity against human RXF631L cells after 48 hrs by SRB assay; details: RXF 631, 48 h; in short: as §1
# [15] = tested on: HT-29; experiment: Cytotoxicity against human HT-29 cells after 48 hrs by SRB assay; details: HT-29, 48 h; in short: as §1
# [16] = tested on: SNB-78; experiment: Cytotoxicity against human SNB78 cells after 48 hrs by SRB assay; details: SNB-78, 48 h; in short: as §1
# [17] = tested on: HCC 2998; experiment: Cytotoxicity against human HCC2998 cells after 48 hrs by SRB assay; details: HCC 2998, 48 h; in short: as §1
# [18] = tested on: OVCAR-3; experiment: Cytotoxicity against human OVCAR-3 cells after 48 hrs by SRB assay; details: OVCAR-3, 48 h; in short: as §1
# [19] = tested on: DMS-114; experiment: Cytotoxicity against human DMS114 cells after 48 hrs by SRB assay; details: DMS-114, 48 h; in short: as §1
# [20] = tested on: PC-3; experiment: Cytotoxicity against human PC3 cells after 48 hrs by SRB assay; details: PC-3, 48 h; in short: as §1
# [21] = tested on: NCI-H522; experiment: Cytotoxicity against human NCI-H522 cells after 48 hrs by SRB assay; details: NCI-H522, 48 h; in short: as §1
# [22] = tested on: DMS-273; experiment: Cytotoxicity against human DMS273 cells after 48 hrs by SRB assay; details: DMS-273, 48 h; in short: as §1
# [23] = tested on: SNB-75; experiment: Cytotoxicity against human SNB75 cells after 48 hrs by SRB assay; details: SNB-75, 48 h; in short: as §1
# [24] = tested on: HCT-116; experiment: Cytotoxicity against human HCT116 cells after 48 hrs by SRB assay; details: HCT-116, 48 h; in short: as §1
# [25] = tested on: MKN-7; experiment: Cytotoxicity against human MKN7 cells after 48 hrs by SRB assay; details: MKN-7, 48 h; in short: as §1
# [26] = tested on: SF-539; experiment: Cytotoxicity against human SF539 cells after 48 hrs by SRB assay; details: SF-539, 48 h; in short: as §1
# [27] = tested on: OVCAR-8; experiment: Cytotoxicity against human OVCAR8 cells after 48 hrs by SRB assay; details: OVCAR-8, 48 h; in short: as §1
# [28] = tested on: HCT-15; experiment: Cytotoxicity against human HCT15 cells after 48 hrs by SRB assay; details: HCT-15, 48 h; in short: as §1
# [29] = tested on: A549; experiment: Cytotoxicity against human A549 cells after 48 hrs by SRB assay; details: A549, 48 h; in short: as §1
# [30] = Cytotoxicity against human HBC4 cells after 48 hrs by SRB assay; details: HBC4, 48 h; in short: as §1
# [31] = tested on: OVCAR-4; experiment: Cytotoxicity against human OVCAR4 cells after 48 hrs by SRB assay; details: OVCAR-4, 48 h; in short: as §1
# [32] = tested on: NCI-H226; experiment: Cytotoxicity against human NCI-H226 cells after 48 hrs by SRB assay; details: NCI-H226, 48 h; in short: as §1
# [33] = tested on: MDA-MB-231; experiment: Cytotoxicity against human MDA-MB-231 cells after 48 hrs by SRB assay; details: MDA-MB-231, 48 h; in short: as §1
# [34] = tested on: SF-268; experiment: Cytotoxicity against human SF268 cells after 48 hrs by SRB assay; details: SF-268, 48 h; in short: as §1
# [35] = tested on: ACHN; experiment: Cytotoxicity against human ACHN cells after 48 hrs by SRB assay; in short: as §1
# [36] = Cytotoxicity against human HBC5 cells after 48 hrs by SRB assay; details: HBC5, 48 h; in short: as §1
# [37] = tested on: NCI-H23; experiment: Cytotoxicity against human NCI-H23 cells after 48 hrs by SRB assay; details: NCI-H23, 48 h; in short: as §1
# [38] = tested on: MCF7; experiment: Cytotoxicity against human MCF7 cells after 48 hrs by SRB assay; details: MCF7, 48 h; in short: as §1
# [39] = tested on: KM12; experiment: Cytotoxicity against human KM12 cells after 48 hrs by SRB assay; details: KM12, 48 h; in short: as §1
compound,measurement,setting,value
CC(=O)OC[C@]12CC[C@@H](O)C(C)(C)C1CC[C@]1(C)[C@@H]2CC=C2[C@@H]3CC(C)(C)CC[C@]3(C(=O)O)CC[C@]21C (some centres undefined),GI50,[1],13.8 µM
same,GI50,[2],11.2 µM
same,GI50,[3],13.2 µM
same,GI50,[4],6.03 µM
same,GI50,[5],18.2 µM
same,GI50,[6],7.76 µM
same,GI50,[7],10.7 µM
same,GI50,[8],8.71 µM
same,GI50,[9],9.12 µM
same,GI50,[10],5.62 µM
same,GI50,[11],20.4 µM
same,GI50,[12],17.8 µM
same,GI50,[13],11 µM
same,GI50,[14],11.7 µM
same,GI50,[15],3.39 µM
same,GI50,[16],15.8 µM
same,GI50,[17],28.2 µM
same,GI50,[18],11 µM
same,GI50,[19],13.5 µM
same,GI50,[20],11.5 µM
same,GI50,[21],13.8 µM
same,GI50,[22],6.31 µM
same,GI50,[23],15.8 µM
same,GI50,[24],4.57 µM
same,GI50,[25],6.61 µM
same,GI50,[26],6.31 µM
same,GI50,[27],11.2 µM
same,GI50,[28],6.46 µM
same,GI50,[29],4.27 µM
same,GI50,[30],7.94 µM
same,GI50,[31],10 µM
same,GI50,[32],18.6 µM
same,GI50,[33],19.5 µM
same,GI50,[34],15.5 µM
same,GI50,[35],5.37 µM
same,GI50,[36],11 µM
same,GI50,[37],8.51 µM
same,GI50,[38],8.32 µM
same,GI50,[39],5.13 µM
